# Data reported in ChEMBL document CHEMBL1134350, “seco-Cyclothialidines: new concise synthesis, inhibitory activity toward bacterial and human DNA topoisomerases, and antibacterial properties” (J Med Chem, 2001).
# Assays:
# [1] = test system: Staphylococcus epidermidis; experiment: Antibacterial activity against Staphylococcus epidermidis 193.; format: functional
# Outline: (§1)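 Agar dilution MIC on IsoSensitest agar or Mueller Hinton agar with 10% horse blood and IsoVitaleX. Overnight cultures were grown in BHI broth for staphylococci and enterobacteria, or in BHI plus 10% bovine serum for streptococci and enterococci, then diluted 1:100. Compounds were tested at 0.125-64 µg/mL. Plates were incubated aerobically at 37 °C for about 20 h. MIC = first concentration with no visible growth.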
# Staphylococcus aureus [2] = experiment: Antibacterial activity against Staphylococcus aureus 133.; format: functional; outline: as §1
# Streptococcus pyogenes [3] = experiment: Antibacterial activity against Streptococcus pyogenes Wacker.; format: functional; outline: as §1
# Proteus vulgaris = experiment: Antibacterial activity against Proteus vulgaris 1017.; format: functional; outline: as §1
# Escherichia coli = experiment: Antibacterial activity against Escherichia coli Neumann.; format: functional; outline: as §1
# Staphylococcus aureus [4] = experiment: Antibacterial activity against Staphylococcus aureus 25470.; format: functional; outline: as §1
# [5] = test system: Staphylococcus saprophyticus; experiment: Antibacterial activity against Staphylococcus saprophyticus 2916.; format: functional; outline: as §1
# Staphylococcus aureus [6] = experiment: Antibacterial activity against Staphylococcus aureus 9TV.; format: functional; outline: as §1
# Streptococcus pyogenes [7] = experiment: Antibacterial activity against Streptococcus pyogenes 4333.; format: functional; outline: as §1
# [8] = test system: Staphylococcus haemolyticus; experiment: Antibacterial activity against Staphylococcus haemolyticus 146.; format: functional; outline: as §1
# Staphylococcus aureus [9] = experiment: Antibacterial activity against Staphylococcus aureus 48 N.; format: functional; outline: as §1
# Klebsiella pneumoniae [10] = experiment: Antibacterial activity against Klebsiella pneumoniae 63.; format: functional; outline: as §1
# Enterococcus faecium [11] = experiment: Antibacterial activity against Enterococcus faecium 27266.; format: functional; outline: as §1
# Staphylococcus aureus [12] = experiment: Antibacterial activity against Staphylococcus aureus 44(25508).; format: functional; outline: as §1
# Staphylococcus aureus [13] = experiment: Antibacterial activity against Staphylococcus aureus 25701.; format: functional; outline: as §1
# Streptococcus pyogenes [14] = experiment: Antibacterial activity against Streptococcus pyogenes 7029.; format: functional; outline: as §1
# Enterococcus faecalis [15] = experiment: Antibacterial activity against Enterococcus faecalis 27253.; format: functional; outline: as §1
# Enterococcus faecium [16] = experiment: Antibacterial activity against Enterococcus faecium L4001.; format: functional; outline: as §1
# Klebsiella pneumoniae [17] = experiment: Antibacterial activity against Klebsiella pneumoniae 8085.; format: functional; outline: as §1
# Streptococcus pyogenes [18] = experiment: Antibacterial activity against Streptococcus pyogenes 4851.; format: functional; outline: as §1
# Proteus mirabilis = experiment: Antibacterial activity against Proteus mirabilis 1235.; format: functional; outline: as §1
# Enterococcus faecalis [19] = experiment: Antibacterial activity against Enterococcus faecalis 27251.; format: functional; outline: as §1
# DNA topoisomerase 1 = target: T1, DNA topoisomerase 1 (Homo sapiens, UniProt P11387); experiment: Antibacterial activity against human DNA Topo I.
# T1 sequence (P11387 whole entry): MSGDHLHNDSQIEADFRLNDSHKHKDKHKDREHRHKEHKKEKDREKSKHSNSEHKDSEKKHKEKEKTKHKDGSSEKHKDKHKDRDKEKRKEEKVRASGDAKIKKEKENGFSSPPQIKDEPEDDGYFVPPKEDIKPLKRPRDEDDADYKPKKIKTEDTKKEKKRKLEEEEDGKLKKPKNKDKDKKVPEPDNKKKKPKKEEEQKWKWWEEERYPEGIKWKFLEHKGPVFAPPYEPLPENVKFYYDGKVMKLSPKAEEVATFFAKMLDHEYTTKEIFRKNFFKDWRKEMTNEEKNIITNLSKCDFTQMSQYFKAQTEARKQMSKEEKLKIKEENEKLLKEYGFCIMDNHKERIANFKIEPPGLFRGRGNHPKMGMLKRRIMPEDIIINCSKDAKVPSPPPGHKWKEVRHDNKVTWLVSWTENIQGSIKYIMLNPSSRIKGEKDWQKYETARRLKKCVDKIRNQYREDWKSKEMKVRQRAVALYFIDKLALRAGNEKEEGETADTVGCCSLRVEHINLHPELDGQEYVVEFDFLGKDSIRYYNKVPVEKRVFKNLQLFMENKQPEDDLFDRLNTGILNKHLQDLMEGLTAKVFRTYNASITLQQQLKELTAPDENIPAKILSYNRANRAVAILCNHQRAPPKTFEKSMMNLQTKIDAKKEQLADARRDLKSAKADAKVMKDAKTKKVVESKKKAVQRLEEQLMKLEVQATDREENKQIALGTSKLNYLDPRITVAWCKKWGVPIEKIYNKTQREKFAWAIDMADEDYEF
# Outline: (§2)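 Human topoisomerase reactions used supercoiled pBR322 (100 ng) with 1 unit enzyme in the supplier's reaction buffer and compounds in DMSO. Incubation was 30 min, stopped with SDS/sucrose dye.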
# DNA topoisomerase II = DNA topoisomerase II (Homo sapiens, UniProt P11388+Q02880); experiment: […] human DNA Topoisomerase II; format: protein assay; outline: as §2
# Enterococcus faecalis [20] = experiment: Antibacterial activity against Enterococcus faecalis.; format: functional; outline: as §1
# Streptococcus pyogenes [21] = experiment: Antibacterial activity against Streptococcus pyogenes.; format: functional; outline: as §1
# Staphylococcus aureus [22] = experiment: Antibacterial activity against Staphylococcus aureus 25923.; format: functional; outline: as §1
# [23] = test system: Staphylococcus epidermidis; experiment: Antibacterial activity against Staphylococcus epidermidis.; format: functional; outline: as §1
# Staphylococcus aureus [24] = experiment: Antibacterial activity against Staphylococcus aureus QR-54.; format: functional; outline: as §1
SMILES,MIC [1] [µg/mL],MIC (Staphylococcus aureus [2]) [µg/mL],MIC (Streptococcus pyogenes [3]) [µg/mL],MIC (Proteus vulgaris) [µg/mL],MIC (Escherichia coli) [µg/mL],MIC (Staphylococcus aureus [4]) [µg/mL],MIC [5] [µg/mL],MIC (Staphylococcus aureus [6]) [µg/mL],MIC (Streptococcus pyogenes [7]) [µg/mL],MIC [8] [µg/mL],MIC (Staphylococcus aureus [9]) [µg/mL],MIC (Klebsiella pneumoniae [10]) [µg/mL],MIC (Enterococcus faecium [11]) [µg/mL],MIC (Staphylococcus aureus [12]) [µg/mL],MIC (Staphylococcus aureus [13]) [µg/mL],MIC (Streptococcus pyogenes [14]) [µg/mL],MIC (Enterococcus faecalis [15]) [µg/mL],MIC (Enterococcus faecium [16]) [µg/mL],MIC (Klebsiella pneumoniae [17]) [µg/mL],MIC (Streptococcus pyogenes [18]) [µg/mL],other results
COC(=O)c1c(Br)c(OC)cc(O)c1CSC[C@@H](Nc1nc(-c2ccc([N+](=O)[O-])cc2)cs1)C1=NOCCO1,> 64,> 64,> 64,> 64,> 64,> 64,> 64,> 64,64,> 64,> 64,> 64,> 64,> 64,> 64,> 64,> 64,> 64,> 64,> 64,MIC (Proteus mirabilis): > 64 µg/mL; MIC (Enterococcus faecalis [19]): > 64 µg/mL
COC(=O)c1c(Br)c(OC)cc(O)c1CSC[C@H](Nc1nc(-c2ccc([N+](=O)[O-])cc2)cs1)C1=NOCCO1,< 0.12,0.25,0.25,> 64,> 64,0.25,< 0.12,0.25,0.25,< 0.12,0.25,> 64,0.5,0.25,< 0.12,0.5,0.5,0.5,> 64,0.25,IC50 (DNA topoisomerase 1): > 375 µM; IC50 (DNA topoisomerase II): 60 µg/mL; MIC (Proteus mirabilis): > 64 µg/mL; MIC (Enterococcus faecalis [19]): 0.5 µg/mL
COC(=O)c1c(Br)c(OC)cc(O)c1CSC[C@H](Nc1nc(-c2ccc([N+](=O)[O-])cc2)cs1)c1nc(C)no1,< 0.12,0.25,0.25,> 64,> 64,0.25,0.25,0.25,< 0.12,0.25,0.25,> 64,0.5,0.25,< 0.12,0.5,0.25,0.5,> 64,0.25,MIC (Enterococcus faecalis [20]): 0.25 µg/mL; MIC (Streptococcus pyogenes [21]): 0.12 µg/mL; MIC (Staphylococcus aureus [22]): 0.12 µg/mL; IC50 (DNA topoisomerase 1): > 377 µM; MIC [23]: 0.12 µg/mL; IC50 (DNA topoisomerase II): 60 µg/mL; MIC (Staphylococcus aureus [24]): 0.25 µg/mL; MIC (Proteus mirabilis): > 64 µg/mL; MIC (Enterococcus faecalis [19]): 0.5 µg/mL
COC(=O)c1c(Br)c(OC)cc(O)c1CSC[C@H](Nc1nc(-c2ccc([N+](=O)[O-])cc2)cs1)C(=O)OC,0.5,1,1,> 64,> 64,1,1,1,1,1,1,> 64,2,2,1,2,1,2,> 64,1,IC50 (DNA topoisomerase 1): > 392 µM; IC50 (DNA topoisomerase II): 15 µg/mL; MIC (Proteus mirabilis): > 64 µg/mL; MIC (Enterococcus faecalis [19]): 2 µg/mL
